ChEMBL document CHEMBL5705886, “GSK1070916, a potent Aurora B/C kinase inhibitor with broad antitumor activity in tissue culture cells and human tumor xenograft models” (Mol Cancer Ther, 2009)
The source made the active and inactive calls. The rule behind the calls is not given here.

Legend:
HCT-8 = assay: Antiproliferative activity against human HCT-8 cells assessed as inhibition of cell viability measured for 6 to 7 days by cell titer glo assay; format: functional, cell-based
Method in brief: (§1)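 Tumor lines plated in recommended growth media, overnight at 37°C, 5% CO2, then given serial dilutions; a T=0 plate read with CellTiter-Glo at dosing. After 6–7 d of exposure, viability read by CellTiter-Glo luminescence. No-cell wells subtracted, data expressed as % of DMSO control.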

HeLa = assay: Antiproliferative activity against human HeLa cells assessed as inhibition of cell viability measured for 6 to 7 days by cell titer glo assay; format: functional, cell-based
Method in brief: (§2)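 Cells seeded in recommended growth medium, incubated overnight at 37°C in 5% CO2, then exposed to serial dilutions of inhibitor for 6–7 d. A parallel plate was read with CellTiter-Glo at compound addition as a T=0 value. The luminescent viability readout had no-cell background subtracted and was expressed as % of DMSO control.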

[1] = Antiproliferative activity against human A375P cells assessed as inhibition of cell viability measured for 6 to 7 days by cell titer glo assay; format: functional, cell-based; method in brief: as §1
NCI-H157 = assay: Antiproliferative activity against human NCI-H157 cells assessed as inhibition of cell viability measured for 6 to 7 days by cell titer glo assay; format: functional, cell-based; method in brief: as §2
MHH-PREB-1 = assay: Antiproliferative activity against human MHH-PREB-1 cells assessed as inhibition of cell viability measured for 6 to 7 days by cell titer glo assay; format: functional, cell-based; method in brief: as §2
U-937 = assay: Antiproliferative activity against human U-937 cells assessed as inhibition of cell viability measured for 6 to 7 days by cell titer glo assay; format: functional, cell-based
MC-CAR = assay: Antiproliferative activity against human MC-CAR cells assessed as inhibition of cell viability measured for 6 to 7 days by cell titer glo assay; format: functional, cell-based; method in brief: as §2
RL = assay: Antiproliferative activity against human RL cells assessed as inhibition of cell viability measured for 6 to 7 days by cell titer glo assay; format: functional, cell-based
Method in brief: (§3)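 Cells seeded in recommended growth medium, held overnight at 37°C in 5% CO2, then exposed to serial dilutions of inhibitor for 6–7 d. A time-zero plate was read with CellTiter-Glo at dosing. Luminescent viability read at the end. No-cell wells subtracted as background, data expressed as percent of DMSO control.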

DOHH-2 = assay: Antiproliferative activity against human DOHH-2 cells assessed as inhibition of cell viability measured for 6 to 7 days by cell titer glo assay; format: functional, cell-based; method in brief: as §1
ARH-77 = assay: Antiproliferative activity against human ARH-77 cells assessed as inhibition of cell viability measured for 6 to 7 days by cell titer glo assay; format: functional, cell-based; method in brief: as §1
[2] = Antiproliferative activity against human BC1 cell line assessed as inhibition of cell viability measured for 6 to 7 days by cell titer glo assay; format: functional, cell-based; method in brief: as §1
[3] = Antiproliferative activity against human BC-2 cells assessed as inhibition of cell viability measured for 6 to 7 days by cell titer glo assay; format: functional, cell-based; method in brief: as §1
JIYOYE = assay: Antiproliferative activity against human JIYOYE cells assessed as inhibition of cell viability measured for 6 to 7 days by cell titer glo assay; format: functional, cell-based; method in brief: as §2
NC-37 = assay: Antiproliferative activity against human NC-37 cells assessed as inhibition of cell viability measured for 6 to 7 days by cell titer glo assay; format: functional, cell-based; method in brief: as §2
HD-MY-Z = assay: Antiproliferative activity against human HD-MY-Z cells assessed as inhibition of cell viability measured for 6 to 7 days by cell titer glo assay; format: functional, cell-based; method in brief: as §1
[4] = Antiproliferative activity against human Hs 445 cells assessed as inhibition of cell viability measured for 6 to 7 days by cell titer glo assay; format: functional, cell-based; method in brief: as §2
[5] = Antiproliferative activity against human OCI-M1 cells assessed as inhibition of cell viability measured for 6 to 7 days by cell titer glo assay; format: functional, cell-based; method in brief: as §3
KG-1 = assay: Antiproliferative activity against human KG-1 cells assessed as inhibition of cell viability measured for 6 to 7 days by cell titer glo assay; format: functional, cell-based; method in brief: as §2
EM-2 = assay: Antiproliferative activity against human EM-2 cells assessed as inhibition of cell viability measured for 6 to 7 days by cell titer glo assay; format: functional, cell-based; method in brief: as §1
BV-173 = assay: Antiproliferative activity against human BV-173 cells assessed as inhibition of cell viability measured for 6 to 7 days by cell titer glo assay; format: functional, cell-based; method in brief: as §1
KU812 cell line = assay: Antiproliferative activity against human KU812 cell line assessed as inhibition of cell viability measured for 6 to 7 days by cell titer glo assay; format: functional, cell-based; method in brief: as §2
[6] = Antiproliferative activity against human SKW-3 cells assessed as inhibition of cell viability measured for 6 to 7 days by cell titer glo assay; format: functional, cell-based; conditions: SKW3; method in brief: as §3
MOLT-3 = assay: Antiproliferative activity against human MOLT-3 cells assessed as inhibition of cell viability measured for 6 to 7 days by cell titer glo assay; format: functional, cell-based; method in brief: as §2
[7] = Antiproliferative activity against human CEM/C1 cells assessed as inhibition of cell viability measured for 6 to 7 days by cell titer glo assay; format: functional, cell-based; method in brief: as §1
A549 [8] = assay: Effect on cell cycle distribution in human A549 cells assessed as decrease in 2N DNA content incubated for 24 to 72 hrs by flow cytometry based analysis; format: functional; conditions: dose 2-5000 nM, time 24-72 hrs
COLO 205 = assay: Induction of apoptosis in human COLO 205 cells assessed as caspase-3 cleavage at 10 nmol/L incubated for 24 hrs by Western blot analysis; format: functional, cell-based
A549 [9] = assay: Induction of mitotic alteration in human A549 cells formation of multipolar spindles at 12 to 330 nmol/L incubated for 24 hrs by immunofluorescent microscopy based analysis; format: functional, cell-based; conditions: dose lower […], dose upper 330.0 nmol/L
[10] = Toxicity in SCID nude mouse xenografted with human NCI-H460 cells assessed as drug tolerance at 25 to 100 mg/kg, ip administered once daily for 5 consecutive days with 2 days off scheduled for 3 cycles measured upto 60 days; format: organism-based; conditions: in vivo, 1440 h, dose 25-100 mg/kg, time < 60 day
[11] = Toxicity in SCID nude mouse xenografted with human MCF7 cells assessed as drug tolerance at 50 to 100 mg/kg, ip administered once daily for 5 consecutive days with 2 days off scheduled for 3 cycles measured upto 60 days; format: organism-based; conditions: in vivo, 1440 h, dose 50-100 mg/kg, time < 60 day
[12] = Toxicity in SCID nude mouse xenografted with human COLO 205 cells assessed as body weight loss at 25 to 100 mg/kg, ip administered once daily for 5 consecutive days with 2 days off scheduled for 2 cycles measured upto 60 days relative to control; format: organism-based; conditions: in vivo, 1440 h, dose 25-100 mg/kg, time < 60 day
[13] = Toxicity in SCID nude mouse xenografted with human HL-60 cells assessed as body weight loss at 100 mg/kg, ip administered once daily for 5 consecutive days with 2 days off scheduled for 2 cycles measured upto 60 days; format: organism-based; conditions: in vivo, 1440 h, time < 60 day
[14] = target: Aurora kinase C (Homo sapiens) (UniProt Q9UQB9); assay: Binding affinity to Aurora C (unknown origin) assessed as dissociation half life
Aurora kinase C (Homo sapiens), sequence (Q9UQB9 whole entry): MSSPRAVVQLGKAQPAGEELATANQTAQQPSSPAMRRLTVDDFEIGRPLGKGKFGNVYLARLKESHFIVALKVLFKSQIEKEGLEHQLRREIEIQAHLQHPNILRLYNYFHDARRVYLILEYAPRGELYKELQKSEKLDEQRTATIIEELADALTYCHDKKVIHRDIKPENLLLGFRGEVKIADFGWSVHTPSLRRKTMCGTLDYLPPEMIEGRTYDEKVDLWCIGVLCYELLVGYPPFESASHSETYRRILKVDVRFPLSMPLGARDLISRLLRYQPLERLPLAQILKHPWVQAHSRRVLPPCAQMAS

A549 [15] = assay: Antitumor activity in human A549 cells xenografted in nude mouse assessed as reduction in tumor growth at 25 to 100 mg/kg, ip administered once daily for 5 consecutive days with 2 days off scheduled for 3 cycles measured upto 60 days; conditions: dose 25-100 mg/kg, time <= 60.0 day

## CCn1cc(-c2ccnc3[nH]c(-c4cccc(CN(C)C)c4)cc23)c(-c2ccc(NC(=O)N(C)C)cc2)n1 [GSK-1070916]
HCT-8
  EC50: 38 nM
HeLa
  EC50: 13 nM
[1]
  EC50: 7 nM
NCI-H157
  EC50: 8 nM
MHH-PREB-1
  EC50: 4 nM
U-937
  EC50: 5 nM
MC-CAR
  EC50: 9 nM
RL
  EC50: 10 nM
DOHH-2
  EC50: 14 nM
ARH-77
  EC50: 15 nM
[2]
  EC50: 18 nM
[3]
  EC50: 75 nM
JIYOYE
  EC50: 5 nM
NC-37
  EC50: 7 nM
HD-MY-Z
  EC50: 4 nM
[4]
  EC50: 5 nM
[5]
  EC50: 20 nM
KG-1
  EC50: 32 nM
EM-2
  EC50: 4 nM
BV-173
  EC50: 5 nM
KU812 cell line
  EC50: 8 nM
[6]
  EC50: 5 nM
MOLT-3
  EC50: 5 nM
[7]
  EC50: 6 nM
A549 [8]
  Activity: Active
COLO 205
  Activity: Active
A549 [9]
  Activity: Active
[10]
  Activity: Non-Toxic
[11]
  Activity: Toxic
[12]
  Activity: < 15%
[13]
  Activity: Toxic
[14]
  T1/2: 4.5 h
A549 [15]
  Activity: Active
